From ChEMBL document CHEMBL3228039, “Synthesis and evaluation of the antiovulatory activity of a variety of melatonin analogues” (J Med Chem, 1979)
Each block holds one molecule with its values, some of them ahead of it. Calls of active or inactive are those of the source. The calls are words filed in the database; no cut-off is given here.

Tests used:
[1] = Half life in rat plasma after 30 mins; type: ADME, cell-free
[2] = Half life in serum (unknown origin) after first 2 hrs post iv dose; type: ADME, organism-based
[3] = Half life in rat plasma after 2 hrs; type: ADME, cell-free
Rattus norvegicus [4] = assay: Antiovulatory activity in Sprague-Dawley rat assessed as blockage of luteinizing hormone surge by measuring reduction in ovulation at 8 mg/kg, po by microscopic analysis; type: functional, organism-based; parameters: dose 8 mg/kg
Outline: (§1)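 Female rats (270-300 g) with at least two consecutive 4-day estrus cycles, tracked by daily vaginal smears, were used on the day of proestrus. A single dose was given at 1200 h, either iv in 50% Me2SO or orally in PEG 400. Controls received vehicle only. Rats were killed on the day of estrus, and oviducts were examined microscopically for ova. Absence of ova was scored as ovulation blocked.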

Rattus norvegicus [5] = assay: Antiovulatory activity in Sprague-Dawley rat assessed as blockage of luteinizing hormone surge by measuring reduction in ovulation at 8 mg/kg, iv by microscopic analysis; type: functional, organism-based; parameters: dose 8 mg/kg; outline: as §1
Rattus norvegicus [6] = assay: Antiovulatory activity in Sprague-Dawley rat assessed as blockage of luteinizing hormone surge by measuring reduction in ovulation at 4 mg/kg, iv by microscopic analysis; type: functional, organism-based; parameters: dose 4 mg/kg; outline: as §1
Xenopus laevis = species on record: Xenopus laevis; assay: Melatonin-like activity in tadpole by blanching test; type: functional, organism-based
Rattus norvegicus [7] = assay: Antiovulatory activity in Sprague-Dawley rat assessed as blockage of luteinizing hormone surge by measuring reduction in ovulation at 5 mg/kg, po by microscopic analysis; type: functional, organism-based; parameters: dose 5 mg/kg; outline: as §1
Rattus norvegicus [8] = assay: Antiovulatory activity in Sprague-Dawley rat assessed as blockage of luteinizing hormone surge by measuring reduction in ovulation at 4 mg/kg, po by microscopic analysis; type: functional, organism-based; parameters: dose 4 mg/kg; outline: as §1

half-life [1]: 15 min | half-life [2]: > 12 min | half-life [3]: 12 min
SMILES: COc1ccc2[nH]cc(CCNC(C)=O)c2c1 [MELATONIN]

SMILES: COc1ccc2c(c1)c(CCNC(C)=O)cn2C
Activity (Rattus norvegicus [4]): Active

SMILES: CC(=O)NCCc1c[nH]c2ccc(O)cc12
Activity (Rattus norvegicus [4]): Active | Activity (Rattus norvegicus [5]): Active

SMILES: COc1cc2c(CCNC(C)=O)c[nH]c2cc1C
Activity (Rattus norvegicus [4]): Active

SMILES: CC(=O)NCCc1c[nH]c2ccc(OC3CCCC3)cc12
Activity (Rattus norvegicus [4]): Active

SMILES: CCOc1ccc2[nH]cc(CCNC(C)=O)c2c1
Activity (Rattus norvegicus [4]): Active

SMILES: CC(=O)NCCc1c[nH]c2ccc(OC(C)=O)cc12
Activity (Rattus norvegicus [4]): Active | Activity (Rattus norvegicus [5]): Active

SMILES: COc1ccc2[nH]cc(CCNC(C)=O)c2c1Cl
Activity (Rattus norvegicus [4]): Active

SMILES: COc1cc2c(CCNC(=O)C34CC5CC(CC(C5)C3)C4)c[nH]c2cc1Cl
Activity (Rattus norvegicus [4]): Active

half-life [2]: 27 min
SMILES: COc1cc2c(CCNC(C)=O)c[nH]c2cc1Cl
Activity (Rattus norvegicus [6]): inactive | Activity (Xenopus laevis): Active | Activity (Rattus norvegicus [7]): inactive

SMILES: CCC(=O)NCCc1c[nH]c2cc(Cl)c(OC)cc12
Activity (Rattus norvegicus [8]): inactive
